# Screening results deposited in PubChem BioAssay by several laboratories.
# Tn7 DDE FP = DD(E)-Tn7 binding inhibition, primary FP screen. FP displacement of FITC-Tn7 peptide from fibrin DD(E); 0% = median of compound wells per plate. inhibition, % at 8.3 µM. hit rate 0.13% among 370,000;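 active = inhibition above the mean of compounds falling within the control limits plus 3 SD of them, cut at about 14% in these data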;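 note: 0% = plate median of compound wells and 100% = 10 µM Aha-Tn7 peptide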
#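 system = human fibrin DD(E) protein | quantity = DD(E) 2 µM final | medium = Tris/NaCl/CaCl2 buffer, pH 7.8 | also added = labelled Tn7 tracer, 0.1 µM | compound dosing = single point at 8.3 µM | timing = compound with protein 10 min, then 3 h after probe, room temperature | signal = FP measurement | benchmarks = Aha-Tn7 high control | repeats = one replicate per compound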
# Rtt109 Vps75 = C. albicans Rtt109 histone acetyltransferase inhibition | hit rate 0.16% among 330,000 | Q5AAJ8 | purified Rtt109/Vps75, ThioGlo CoA-SH fluorescence, 4 h | inhibition, % at 34.9 µM;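 active = inhibition of at least 50% in every replicate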
# DDE Tn6 FP inh = disrupts Tn6 cyclic peptide binding to fibrin D-Dimer-E complex | P02675 | Fibrin DD(E) TRITC-Tn6 fluorescence polarization displacement | inhibition, % at 8.3 µM | hit rate 0.21% among 370,000;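 active = inhibition above a per-campaign cutoff: mean of compounds within control limits plus 3 SD, cut at about 15% in these data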;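 note: 0% = median of all compound wells on the plate and 100% = blocking peptide control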
# LANA DNA inh = inhibitors of KSHV LANA C-terminal domain DNA binding. MBP-C-LANA/FAM-LBS DNA binding, fluorescence polarization. hit rate 0.078% among 340,000. inhibition, % at 9 µM;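 active = highest replicate inhibition at or above 60% at 9 µM, even if other replicates fall short; inactive = all replicates below 60% inhibition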;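 note: 0% = neutral control wells and 100% = 4 µM acridine orange control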
# Keap1 Nrf2 FP = inhibitors of human Keap1-Nrf2 protein-protein interaction | Keap1 Kelch-Nrf2 peptide fluorescence polarization, 1536-well | inhibition, % at 9.4 µM | hit rate 0.15% among 340,000 | Q14145; in the data active = inhibition above about 12%;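 note: human Keap1 Kelch domain with fluorescein labeled Nrf2 9mer peptide probe; 0% = neutral control wells and 100% = peptide positive control; higher means more block of Keap1 binding to Nrf2 peptide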
# Target sequence (Q14145 whole entry, looked up, the tested form may be a part): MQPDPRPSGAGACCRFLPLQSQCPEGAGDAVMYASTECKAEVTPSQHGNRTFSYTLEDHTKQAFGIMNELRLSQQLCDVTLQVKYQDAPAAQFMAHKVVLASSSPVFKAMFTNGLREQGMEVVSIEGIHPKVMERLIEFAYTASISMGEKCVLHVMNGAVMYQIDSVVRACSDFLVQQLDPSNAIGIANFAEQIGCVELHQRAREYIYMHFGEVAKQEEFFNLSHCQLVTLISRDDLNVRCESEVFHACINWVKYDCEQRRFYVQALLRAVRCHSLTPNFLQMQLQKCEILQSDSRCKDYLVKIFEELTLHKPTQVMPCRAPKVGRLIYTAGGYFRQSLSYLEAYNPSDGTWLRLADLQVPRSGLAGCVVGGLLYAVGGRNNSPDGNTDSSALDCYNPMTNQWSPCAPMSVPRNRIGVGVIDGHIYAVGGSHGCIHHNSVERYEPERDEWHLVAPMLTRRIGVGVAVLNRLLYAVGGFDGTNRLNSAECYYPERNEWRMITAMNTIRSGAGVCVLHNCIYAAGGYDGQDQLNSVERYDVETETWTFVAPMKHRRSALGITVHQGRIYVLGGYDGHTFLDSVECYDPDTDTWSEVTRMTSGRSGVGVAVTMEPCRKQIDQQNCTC
# Keap1 Kelch bind = binds and thermally shifts human Keap1 Kelch domain | shares compounds with Keap1 Nrf2 FP | Keap1 Kelch thermal shift, delta Tm; hits give high values | max delta Tm, degrees C | hit rate 8% among 400 | AID 651823; in the data active = max delta Tm above about 0.48 degrees C
# Dye-only ctr = dye artifact in Keap1 thermal shift counter-screen | 140 tested, under 10 active | shares compounds with Keap1 Nrf2 FP | Sypro Orange dye-only thermal melt, no protein, delta Tm; top dose 26 µM | delta Tm, degrees C (no concentration beside the values);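 active = at highest dose tested, delta Tm positive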
# Starred values were filed as active, the others as inactive; . = not tested or not shown. This is a sample that favours compounds with a hit; in the whole collection about 0.6% have one here.
SMILES,Tn7 DDE FP,Rtt109 Vps75,DDE Tn6 FP inh,LANA DNA inh,Keap1 Nrf2 FP,Keap1 Kelch bind,others
COc1ccc2nc3ccccc3[n+]([O-])c2c1,7.5,0.9,2.1,49.7,39.1*,-0.14,
CCC(C(=O)NC1C(=O)N2C(C(=O)O)=C(CSc3nnc(C)s3)CSC12)c1ccccc1 (stereo unspecified),-6.0,5.8,-1.5,16.9,30.0*,-0.12,Dye-only ctr=-26
Cc1ccc(NC(=O)N2CCC(c3nc4ccc(Cl)cc4[nH]3)CC2)cc1F,-2.4,.,-2.2,.,.,.,
O=C(NCCS(=O)(=O)N1CCN(c2ccccc2)CC1)c1cccs1,3.7,16.4,-1.3,0.9,-0.8,.,
C/C(C/C(C)=C1/SC(=S)NC1=O)=C1\SC(=S)NC1=O,0.6,0.0,-3.8,32.1,49.3*,1.97*,
O=C(CCN1C(=O)/C(=C/c2ccco2)SC1=S)Nc1ccc(O)cc1C(=O)O,1.3,2.1,-11.2,62.9*,12.7*,0.29,
O=C1C(Cl)=C(N2CCC(C(=O)O)CC2)C(=O)c2ccccc21,.,-8.6,.,2.3,2.7,.,
Cc1nc(NS(=O)(=O)c2ccccc2)sc1NC(=O)OCCN(C)C,9.8,1.7,0.8,32.8,27.1*,-0.05,
Cc1ccccc1N1C(=O)c2cccc3c(N(C)CCO)ccc(c23)C1=O,10.8,-10.2,4.2,57.4,13.8*,-0.02,
COc1ccc(NC(=S)N2CCN(Cc3ccc(C)cc3)CC2)cc1,3.3,-3.4,-0.2,-1.0,25.9*,-0.07,Dye-only ctr=-29.5
c1ccc(-c2nnc(CN3CCC4(CC3)OCCO4)o2)cc1,-2.0,4.0,-1.0,-1.6,3.1,.,
NC(=O)COc1ccc(NC(=O)CC23CC4CC(CC(C4)C2)C3)cc1,-1.9,-2.1,-0.6,0.6,22.3*,-0.09,
Cc1ccc(NC(=O)CN2C(=O)NC3(CCCC3)C2=O)cc1S(=O)(=O)N1CCCCC1,0.5,10.1,-0.9,0.5,-2.7,.,
C[C@H]1[C@@H](OC(=O)NCc2ccc(C(F)(F)F)cc2)CC[C@@]23CCCN2C(=O)CCC[C@@H]13,-5.3,.,-3.5,.,.,.,
Cc1nc(-c2ccc(S(=O)(=O)N3CCCN(CCc4ccccc4)CC3)s2)cs1,2.0,2.4,8.2,30.0,62.6*,-0.22,
Cc1ccc(/C=C2/SC(=O)NC2=S)o1,.,-7.9,.,31.3,24.5*,0.73*,
O=C(COC(=O)c1ccncc1)Nc1cccc2ccccc12,-3.0,-2.0,-0.8,9.7,14.1*,-0.09,
CNc1nnc(SCC(=O)c2cc(C)n(C3CC3)c2C)s1,0.4,-5.6,-0.7,26.2,46.2*,-0.08,
O=C(Cc1ccc(S(=O)(=O)N2CCOCC2)s1)Nc1ccc2c(c1)CCC2,5.7,13.7,3.8,0.1,-2.5,.,
CS(=O)(=O)N1CCN=C1SCc1ccc(Br)cc1,-2.5,8.4,0.4,-0.1,-0.2,.,
O=C1/C(=C/C=C/c2ccco2)SC(=S)N1NS(=O)(=O)c1ccccc1,2.8,34.7,-2.3,110.2*,27.8*,1.33*,
CCCc1cc(NC(=O)COC(=O)c2nccnc2N)n(-c2ccccc2)n1,2.9,-31.8,10.5,25.7,57.3*,-0.08,
C#CCNC(=O)C[C@H]1C[C@@]2(C(=O)OC)C(=C[C@H](C(C)C)O[C@@H]2C2CC2)N(CCc2ccc(OC)c(OC)c2)C1=O,2.6,.,2.1,.,.,.,
COCCCNC(=O)c1ccc2c3c(onc13)-c1ccccc1C2=O,.,-1.0,.,18.3,78.5*,-0.19,
Cc1ccc(-c2nc3sc(C#N)c(N)n3c(=O)c2C#N)cc1,1.3,.,4.2,3.7,14.3*,-0.05,
SMILES,Tn7 DDE FP,Rtt109 Vps75,DDE Tn6 FP inh,LANA DNA inh,Keap1 Nrf2 FP,Keap1 Kelch bind,others
NS(=O)(=O)c1ccc(S(=O)(=O)N2CCCC2)cc1,-2.9,-4.6,-0.6,1.9,-2.6,.,
Cc1cscc1NC(=O)/C=C/C(=O)O,2.9,8.5,0.2,18.1,33.3*,-0.18,
Cc1ccc(C)c2c1cc(C)c1nnc(SCC(=O)N3CCCc4ccccc43)n12,-5.2,9.2,1.8,-0.7,-3.5,.,
COc1cc(NC(=O)CSc2nc3cc(C)ccc3cc2C)c(C(=O)O)cc1OC,-2.4,-3.3,0.2,10.1,16.4*,-0.12,Dye-only ctr=-21.5
O=C(Nn1cnnc1)c1ccc(Cl)c(Cl)c1,0.9,3.1,-3.6,11.7,21.6*,-0.05,
COCCCNC(=O)c1ccccc1Oc1ccccc1,3.2,6.1,-7.5,0.4,-1.7,.,
CC(=O)N(C(C)=O)N1C(=O)c2cccc3c(N4CCOCC4)ccc(c23)C1=O,1.8,-6.7,-8.4,15.2,-2.8,.,
OC(CCN1CCC2(CC1)OCCO2)C(F)(F)F (stereo unspecified),-3.9,1.0,1.4,8.1,18.6*,-0.12,
Cc1ccc(C(=O)N/C(=C\c2ccc(-c3ccccc3[N+](=O)[O-])o2)C(=O)NCCN(C)C)cc1,-3.9,0.2,6.0,10.0,4.9,.,
COc1cccc(N2C(N)=NC(N)=NC2(C)C)c1,-0.6,8.5,1.4,0.3,-2.0,.,
O=C(OC12CCCN(C1)/C(=C/c1ccncc1)C2)c1ccc(F)cc1 (stereo unspecified),-7.8,.,4.2,.,.,.,
NC(=O)c1ccc(-n2nc(C(F)(F)F)c3c2CCCC3)cc1,4.6,7.5,-0.5,-1.6,0.9,.,
COc1ccc2c(CCNC(N)=S)c[nH]c2c1,4.1,7.2,7.3,0.4,-1.2,.,
c1ccc(-n2ncc3c(NCC4CCCO4)ncnc32)cc1 (stereo unspecified),-7.3,-3.4,-8.2,6.3,12.1*,-0.19,
CCCc1nc2oc3cc(OC)ccc3c(=O)c2c(=O)n1Cc1ccco1,-6.5,16.2,-2.3,-0.3,14.0*,-0.19,
COCCCNc1nc2c(c(=O)[nH]c(=O)n2C)n1CC(O)COc1ccccc1 (stereo unspecified),-4.7,1.1,-1.5,0.0,2.8,.,
CCOC(=O)c1c(NC(=O)CN2CCN(S(=O)(=O)c3cc(Cl)ccc3Cl)CC2)sc(C(=O)N(C)C)c1C,-6.8,7.2,-0.6,16.9,27.3*,-0.11,
C=CCn1c(O)c(CN2CCOCC2)c(C)c(C#N)c1=O,.,-17.6,.,15.6,13.7*,0.09,
CCC(=O)c1cn(CC(=O)Nc2ccc(OC)cc2)c2ccccc12,5.8,0.6,-1.6,25.5,54.6*,0.01,
Cc1ccc(-n2c(N)c(C#N)c(-c3ccccc3)c(C#N)c2=O)cc1,1.5,-3.3,-4.2,-1.2,-6.5,.,
Cc1ccc2oc(=O)c3cnn(CC(=O)NCCC(C)C)c3c2c1,-5.5,-5.8,-3.2,0.0,31.0*,-0.17,Dye-only ctr=-26.3
